# CHRM4 antagonist: antagonists of human muscarinic M4 receptor (CHRM4). P08173. AID 624125. inhibition, % at 3 µM. actives 0.73% (n = 360,000). CHO-hM4 cells, ACh EC80, Fluo-8 calcium fluorescence;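 active = inhibition above its plate's cutoff, the mean inhibition of sample wells plus 3 SD, cut at about 27% in these data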;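 note: 0% = acetylcholine EC80 with DMSO and 100% = DMSO without agonist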
# M5 antag: blocks acetylcholine activation of human M5 receptor; inhibition, % at 3 µM; AID 624040; actives 0.59% (n = 360,000); CHO-hM5 cells, Fluo-8 calcium fluorescence, ACh EC80;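 active = inhibition above a per-plate cutoff, the mean of that plate's test compounds plus 3 SD, cut at about 27% in these data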;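 note: 0% = acetylcholine EC80 with DMSO and 100% = DMSO without agonist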
# Target sequence (P08912 whole entry, looked up): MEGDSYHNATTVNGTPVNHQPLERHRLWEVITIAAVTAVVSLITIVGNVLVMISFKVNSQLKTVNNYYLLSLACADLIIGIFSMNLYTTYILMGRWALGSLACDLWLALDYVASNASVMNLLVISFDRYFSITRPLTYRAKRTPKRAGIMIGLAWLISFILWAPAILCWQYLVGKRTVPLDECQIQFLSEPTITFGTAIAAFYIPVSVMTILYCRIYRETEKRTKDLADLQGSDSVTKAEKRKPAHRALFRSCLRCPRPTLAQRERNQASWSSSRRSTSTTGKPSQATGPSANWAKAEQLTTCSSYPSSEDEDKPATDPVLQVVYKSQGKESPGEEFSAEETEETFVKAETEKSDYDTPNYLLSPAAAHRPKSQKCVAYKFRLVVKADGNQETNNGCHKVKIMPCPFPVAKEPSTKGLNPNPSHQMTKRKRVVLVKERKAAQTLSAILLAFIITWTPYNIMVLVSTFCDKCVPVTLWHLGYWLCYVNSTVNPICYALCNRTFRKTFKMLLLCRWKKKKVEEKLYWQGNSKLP
# CHRM4 agonist: CHRM4 agonism in calcium assay; actives 0.14% (n = 360,000); activation, % at 3 µM; CHO-K1 hM4/Gqi5, Fluo-8 calcium fluorescence; vehicle 0%, full acetylcholine response 100%; P08173;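 active = activation above the run mean over all test wells plus 3 SD, cut at about 32% in these data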;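 note: peak over basal fluorescence ratio per well then scaled between controls; 0% = DMSO wells and 100% = acetylcholine at EC100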
# CHRM5 PAM: positive allosteric modulators of human muscarinic M5 receptor | CHO-K1 hM5, Fluo-8 calcium, ACh EC20 PAM; 0% = ACh EC20, 100% = ACh EC100 | actives 0.3% (n = 360,000) | activation, % at 3 µM | AID 624038 | P08912;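 active = activation above the run cutoff, the mean activation of all test compounds plus 3 SD, cut at about 18% in these data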
#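 Assay system: CHO-K1 hM5 cells. Also added: acetylcholine at EC20 concentration, added after compound. Dosing: 3 µM, single dose. Times: compound preincubation 140 s before EC20 acetylcholine addition. Signal: Fluo-8 calcium fluorescence. Measure: % activation relative to EC20 and EC100 ACh responses. Repeats: singlicate, one well per test compound.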
# M4 PAM: potentiates acetylcholine response at human M4 receptor. P08173. CHO-K1 hM4/Gqi5, Fluo-8 calcium fluorescence, ACh EC20; 0% = ACh EC20, 100% = maximal ACh. activation, % at 3 µM. actives 0.4% (n = 360,000);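 active = activation above its plate's cutoff, the mean activation of sample wells plus 3 SD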
# CHRM5 agonist: agonists of human muscarinic M5 receptor (CHRM5); CHO-K1 hM5 cells, Fluo-8 calcium fluorescence; 0% DMSO wells, 100% maximal acetylcholine response; P08912; actives 0.19% (n = 360,000); AID 624037; activation, % at 3 µM;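 active = activation above the run's mean over test compounds plus 3 SD, cut at about 23% in these data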;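 note: signal is peak over basal fluorescence ratio across the kinetic read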
# Active calls of the source: *; ! = not confirmed by another sample. An excerpt weighted towards active compounds, which were near 1.9% of everything screened.
SMILES,CHRM4 antagonist,M5 antag,CHRM4 agonist,CHRM5 PAM,M4 PAM,CHRM5 agonist
O=Cc1c(Nc2cccc(C(F)(F)F)c2)nc2ccccn2c1=O,-18.5,17.0,0.6,-7.3,16.3*,-1.7
COc1ccc(CNC(=O)COC(=O)[C@H](Cc2c[nH]c3ccccc23)NC(=O)c2cccs2)cc1,30.7*,10.9,12.5,-14.4,-23.5,0.3
O=C(Sc1cccc2cccnc12)c1ccccc1Br,38.6*,26.8,3.6,-1.7,-6.4,-3.8
CC1=C(C(=O)N2CCCCCC2)CC(CC(=O)NC(c2ccccc2)c2ccccc2)C(=O)N1CCC1=CCCCC1 (stereo unspecified),-12.3,7.8,2.5,-12.8,-5.2,-1.2
O=C(COC(=O)C1CCCCC1)Nc1cccc(Br)c1,-0.2,10.2,5.9,-10.4,-0.6,1.0
CON(C)C(=O)CC(CNC(=O)OC(C)(C)C)c1ccc(Cl)cc1 (stereo unspecified),4.1,3.3,2.4,1.4,4.9,-0.6
O=C(O)C1c2ccccc2C(=O)N(Cc2ccc(F)cc2)C1c1ccncc1 (stereo unspecified),-1.4,-22.3,0.1,26.7*,-2.2,5.7
CC(C)(C)c1cc(NC(=O)c2ccc(OC3CCCC3)cc2)no1,-4.0,3.1,1.0,-1.1,2.2,0.5
COc1cccc(C(O)c2nc(-c3cccc(C(C)C)c3)cs2)c1 (stereo unspecified),19.7,5.8,0.8,-1.8,-5.4,-0.7
Cc1nn(-c2ccccn2)c(C)c1Oc1ccccc1O,-4.3,5.5,1.2,-3.2,-2.6,-1.0
CCOC(=O)c1c(C)[nH]c(C)c1C(=O)CSc1nc2ccccc2[nH]1,9.5,2.4,8.6,-6.2,-14.4,1.6
COc1c2ccoc2nc2c(OC)c(OC[C@@H](O)C(C)(C)O)ccc12,-1.8,9.4,-1.1,0.6,1.8,3.2
COc1ccc(-c2cc(NC(C)=O)c3ncc(-c4ccc(F)cc4)n3c2)cc1OC,-3.6,-0.6,5.7,-3.3,-3.0,-0.1
CC(C)C(C)NC(=O)CN1C(=O)NC2(CCc3ccccc32)C1=O (stereo unspecified),-23.8,-4.0,-0.4,4.6,14.5*,-0.2
Cc1cc(C)c2c(N)c(C(=O)NCc3ccco3)sc2n1,-1.3,1.2,7.9,3.2,50.0*,-1.2
CCc1ccc(CNc2ccc3c(c2)ncn3C(C)(C)C)cc1,-17.9,9.2,3.9,-11.3,-1.6,-5.5
O=C(NCCN1CCC(n2c(=O)[nH]c3ccccc32)CC1)c1ccccc1C(F)(F)F,4.5,3.8,5.8,-14.0,-1.2,4.8
Cc1ccc(C)c(N2CCN(C(=O)C(Cc3ccccc3)n3cccc3)CC2)c1 (stereo unspecified),-3.4,2.2,2.2,-23.6,-11.6,41.7*
CCN(CC)c1ccc2cc(-c3nc4ccccc4n3C)c(=O)oc2c1,7.0,5.4,20.3,-5.3,0.9,7.6
COc1ccc2[nH]c3c(NCCC4=CCCCC4)ncnc3c2c1,6.0,31.7*,20.1,-31.0,-12.4,10.9
N#C/C(=C\c1cccn1S(=O)(=O)c1cccc(C#N)c1)S(=O)(=O)c1ccc(F)cc1,-6.4,5.2,3.5,2.1,1.4,-2.5
CN(c1nc2ccccc2n2c(C3CC3)nnc12)S(=O)(=O)c1ccccc1,4.0,6.2,0.4,5.2,-6.0,3.5
O=C(N/N=C/c1ccc(N2CCOCC2)c([N+](=O)[O-])c1)c1ccc(F)cc1,-6.8,0.2,5.8,-6.2,-4.3,2.0
CC1Cc2nc(SCC(=O)NCc3ccccc3)n(Cc3ccccc3)c(=O)c2S1 (stereo unspecified),37.9*,-4.0,4.2,-6.4,-16.1,-3.7
CCCCNc1c(-c2ccc(OC)c(SC(C)CC)c2)nc2ccc(C)cn12 (stereo unspecified),31.1*!,13.8,16.1,-29.7,-3.9,1.3
SMILES,CHRM4 antagonist,M5 antag,CHRM4 agonist,CHRM5 PAM,M4 PAM,CHRM5 agonist
COc1cccc(NC(=O)Cn2nc(Cc3cccnc3)c3ccccc3c2=O)c1,58.7*,5.6,0.1,-8.7,-13.1,-1.0
CC(C)n1nnnc1C1c2ccccc2C(=O)N1CCCN1CCOCC1 (stereo unspecified),-2.2,-1.9,-0.1,0.5,5.9,-0.2
CCCCC1C(=O)CC[C@H]2[C@@H]1CC(=O)[C@@H]2C/C=C\CCCC(=O)O (stereo partly specified),-3.8,-5.9,-0.1,-1.1,0.2,0.5
N#C/C(=N/Nc1ccc([N+](=O)[O-])cc1)C(=N)N1CCCCC1,0.3,2.9,0.2,-2.2,-11.3,2.3
NC(=Nc1ccccc1)Nc1ccccc1,60.2*,1.0,124.3*,-23.0,-19.3,40.5*
CCOC(=O)N1CCC(N2CCN(CCC(C)C)C(CCO)C2)CC1 (stereo unspecified),62.8*,-2.9,0.8,-2.6,-16.9,-9.7
COC(=O)CCCCCN1C(=O)NC(C2CC2)C(C(=O)OCc2ccccc2)=C1C (stereo unspecified),15.6,29.4*,16.0,-31.2,-5.9,4.2
O=C(c1[nH]c(C(F)(F)F)nc1-c1ccccc1)N1CCN(Cc2c(F)cccc2Cl)CC1,9.6,0.4,1.8,-4.1,-2.5,-0.5
CN(CCCN1CCCCC1)C(=O)c1cc(COc2ccc(F)cc2F)on1,35.8*,16.2,0.2,-5.1,-15.3,-8.3
O=CN1CCN(C(=O)c2cccc3c2-c2ccccc2C3=O)CC1,2.3,5.3,1.8,-2.4,-2.2,-1.7
COc1ccc(NC(=O)CSc2nnnn2C)c([N+](=O)[O-])c1,8.7,31.8*,1.2,-7.8,8.7,-3.1
CCc1ccc(C2C(C(=O)O)c3ccccc3C(=O)N2C)cc1 (stereo unspecified),11.2,-5.8,0.1,5.0,4.8,1.5
COC(=O)c1ccc(S(=O)(=O)N2CCN(CCO)CC2)n1C,-3.3,1.4,1.3,25.0*,17.1,5.5
COc1ccc(-c2cn(-c3ccc(C)cc3)c(=O)n2CC(=O)Nc2cccc(F)c2)cc1,-20.3,-4.4,1.7,25.9*,-0.9,-7.7
COC(=O)C1=C(N)Oc2cc(C)n(C)c(=O)c2C1c1ccc(Cl)c(Cl)c1 (stereo unspecified),-3.0,-1.6,0.8,-6.1,-4.9,0.5
Cc1ccc(S(=O)(=O)N2CCCCC2c2cccnc2)c(C)c1C (stereo unspecified),-3.5,2.9,1.5,-4.0,-14.5,-7.4
OC(c1cc(F)cc(Cl)c1)c1ncc(-c2ccccc2C(F)(F)F)[nH]1 (stereo unspecified),2.8,1.6,5.3,-1.8,-3.2,1.8
COc1ccc2c(c1)OC[C@H]1[C@H]2N2C(=O)c3cc(Cl)ccc3NC(=O)[C@@]2(C)[C@H]1c1ccccc1,35.9*,10.9,2.1,-8.7,-7.5,-1.0
CCOC(=O)C1CN(S(=O)(=O)c2ccc(C)cc2)C1,-8.9,-4.0,0.6,19.6*,1.9,-7.0
